In ChEMBL document CHEMBL4342521 (J Med Chem, 2020):
pEC50, pIC50: −log10 of the molar value. Calls of active or inactive are those of the source. The rule behind the calls is not given here.

Experiments:
[1] = biological target: T1, Protein deacetylase HDAC6 (Homo sapiens, UniProt Q9UBN7); experiment: Inhibition of recombinant HDAC6 (unknown origin) using Boc-Lys(acetyl)-AMC as substrate preincubated for 1 hr followed by substrate addition and measured after 2 hrs by fluorescence based micro plate reader analysis
T1 sequence (Q9UBN7 whole entry): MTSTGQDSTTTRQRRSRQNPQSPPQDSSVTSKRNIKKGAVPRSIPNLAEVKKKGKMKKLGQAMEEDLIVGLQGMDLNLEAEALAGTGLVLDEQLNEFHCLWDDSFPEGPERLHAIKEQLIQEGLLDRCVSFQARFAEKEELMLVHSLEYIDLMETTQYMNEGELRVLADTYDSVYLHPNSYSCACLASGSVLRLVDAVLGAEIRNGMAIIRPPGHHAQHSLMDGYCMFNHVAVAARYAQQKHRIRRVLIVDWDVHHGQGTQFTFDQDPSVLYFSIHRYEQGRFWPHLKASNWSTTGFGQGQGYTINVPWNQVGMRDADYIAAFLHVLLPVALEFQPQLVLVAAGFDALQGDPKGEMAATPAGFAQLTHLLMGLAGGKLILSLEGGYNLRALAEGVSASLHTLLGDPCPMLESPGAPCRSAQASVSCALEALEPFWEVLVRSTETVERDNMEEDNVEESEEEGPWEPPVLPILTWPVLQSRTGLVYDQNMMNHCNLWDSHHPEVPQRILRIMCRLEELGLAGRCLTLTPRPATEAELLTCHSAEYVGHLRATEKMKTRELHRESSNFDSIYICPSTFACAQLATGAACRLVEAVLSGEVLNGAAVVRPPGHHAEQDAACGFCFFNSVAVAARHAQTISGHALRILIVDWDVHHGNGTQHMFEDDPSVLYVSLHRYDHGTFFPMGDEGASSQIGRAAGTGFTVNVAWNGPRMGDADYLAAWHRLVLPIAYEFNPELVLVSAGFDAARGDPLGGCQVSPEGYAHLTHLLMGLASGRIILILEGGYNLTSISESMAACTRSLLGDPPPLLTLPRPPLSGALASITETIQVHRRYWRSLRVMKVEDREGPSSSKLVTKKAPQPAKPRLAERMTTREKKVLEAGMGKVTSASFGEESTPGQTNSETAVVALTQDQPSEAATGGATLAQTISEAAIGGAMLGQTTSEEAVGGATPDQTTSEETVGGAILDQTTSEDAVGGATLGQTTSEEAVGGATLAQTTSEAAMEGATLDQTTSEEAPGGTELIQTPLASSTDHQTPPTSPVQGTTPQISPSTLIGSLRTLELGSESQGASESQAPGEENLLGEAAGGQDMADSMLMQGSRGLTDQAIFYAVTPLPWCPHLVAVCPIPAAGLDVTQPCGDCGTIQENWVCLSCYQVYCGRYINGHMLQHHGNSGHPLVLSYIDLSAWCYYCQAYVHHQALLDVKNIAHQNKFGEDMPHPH

[2] = biological target: Histone deacetylase 1 (Homo sapiens, UniProt Q13547); experiment: Inhibition of recombinant HDAC1 (unknown origin) using Boc-Lys(acetyl)-AMC as substrate preincubated for 1 hr followed by substrate addition and measured after 2 hrs by fluorescence based micro plate reader analysis
Chain of Histone deacetylase 1 (Q13547 whole entry): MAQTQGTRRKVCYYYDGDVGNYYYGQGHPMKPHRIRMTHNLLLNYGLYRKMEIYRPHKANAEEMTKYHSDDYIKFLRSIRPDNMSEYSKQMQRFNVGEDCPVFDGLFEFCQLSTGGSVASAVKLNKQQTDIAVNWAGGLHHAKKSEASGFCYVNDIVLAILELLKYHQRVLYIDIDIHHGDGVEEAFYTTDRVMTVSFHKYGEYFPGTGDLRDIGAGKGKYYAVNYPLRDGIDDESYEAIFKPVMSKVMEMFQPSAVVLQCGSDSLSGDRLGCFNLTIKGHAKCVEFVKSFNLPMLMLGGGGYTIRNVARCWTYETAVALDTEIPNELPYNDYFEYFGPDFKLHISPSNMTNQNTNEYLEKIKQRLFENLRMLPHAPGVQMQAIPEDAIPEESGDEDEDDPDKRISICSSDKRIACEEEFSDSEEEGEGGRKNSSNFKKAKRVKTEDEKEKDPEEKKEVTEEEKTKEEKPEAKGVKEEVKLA

[3] = biological target: Histone deacetylase 3/Nuclear receptor corepressor 2 (HDAC3/NCoR2) (Homo sapiens, UniProt O15379); experiment: biochemical; design: species or system Sf9
Chain of Histone deacetylase 3/Nuclear receptor corepressor 2 (HDAC3/NCoR2) (O15379 whole entry): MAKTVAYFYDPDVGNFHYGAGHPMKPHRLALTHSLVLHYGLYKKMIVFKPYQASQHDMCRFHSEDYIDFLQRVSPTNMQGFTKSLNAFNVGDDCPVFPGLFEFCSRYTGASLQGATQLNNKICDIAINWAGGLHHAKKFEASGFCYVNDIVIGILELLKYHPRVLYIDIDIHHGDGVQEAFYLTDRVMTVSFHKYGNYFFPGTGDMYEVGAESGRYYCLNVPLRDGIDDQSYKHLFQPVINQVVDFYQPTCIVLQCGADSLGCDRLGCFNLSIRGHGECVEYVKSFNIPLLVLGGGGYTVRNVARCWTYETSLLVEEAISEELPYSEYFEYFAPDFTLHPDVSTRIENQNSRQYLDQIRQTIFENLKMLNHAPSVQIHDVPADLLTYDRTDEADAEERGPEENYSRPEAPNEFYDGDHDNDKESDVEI
Chain of Histone deacetylase 3/Nuclear receptor corepressor 2 (HDAC3/NCoR2) (Q9Y618 whole entry, further chain): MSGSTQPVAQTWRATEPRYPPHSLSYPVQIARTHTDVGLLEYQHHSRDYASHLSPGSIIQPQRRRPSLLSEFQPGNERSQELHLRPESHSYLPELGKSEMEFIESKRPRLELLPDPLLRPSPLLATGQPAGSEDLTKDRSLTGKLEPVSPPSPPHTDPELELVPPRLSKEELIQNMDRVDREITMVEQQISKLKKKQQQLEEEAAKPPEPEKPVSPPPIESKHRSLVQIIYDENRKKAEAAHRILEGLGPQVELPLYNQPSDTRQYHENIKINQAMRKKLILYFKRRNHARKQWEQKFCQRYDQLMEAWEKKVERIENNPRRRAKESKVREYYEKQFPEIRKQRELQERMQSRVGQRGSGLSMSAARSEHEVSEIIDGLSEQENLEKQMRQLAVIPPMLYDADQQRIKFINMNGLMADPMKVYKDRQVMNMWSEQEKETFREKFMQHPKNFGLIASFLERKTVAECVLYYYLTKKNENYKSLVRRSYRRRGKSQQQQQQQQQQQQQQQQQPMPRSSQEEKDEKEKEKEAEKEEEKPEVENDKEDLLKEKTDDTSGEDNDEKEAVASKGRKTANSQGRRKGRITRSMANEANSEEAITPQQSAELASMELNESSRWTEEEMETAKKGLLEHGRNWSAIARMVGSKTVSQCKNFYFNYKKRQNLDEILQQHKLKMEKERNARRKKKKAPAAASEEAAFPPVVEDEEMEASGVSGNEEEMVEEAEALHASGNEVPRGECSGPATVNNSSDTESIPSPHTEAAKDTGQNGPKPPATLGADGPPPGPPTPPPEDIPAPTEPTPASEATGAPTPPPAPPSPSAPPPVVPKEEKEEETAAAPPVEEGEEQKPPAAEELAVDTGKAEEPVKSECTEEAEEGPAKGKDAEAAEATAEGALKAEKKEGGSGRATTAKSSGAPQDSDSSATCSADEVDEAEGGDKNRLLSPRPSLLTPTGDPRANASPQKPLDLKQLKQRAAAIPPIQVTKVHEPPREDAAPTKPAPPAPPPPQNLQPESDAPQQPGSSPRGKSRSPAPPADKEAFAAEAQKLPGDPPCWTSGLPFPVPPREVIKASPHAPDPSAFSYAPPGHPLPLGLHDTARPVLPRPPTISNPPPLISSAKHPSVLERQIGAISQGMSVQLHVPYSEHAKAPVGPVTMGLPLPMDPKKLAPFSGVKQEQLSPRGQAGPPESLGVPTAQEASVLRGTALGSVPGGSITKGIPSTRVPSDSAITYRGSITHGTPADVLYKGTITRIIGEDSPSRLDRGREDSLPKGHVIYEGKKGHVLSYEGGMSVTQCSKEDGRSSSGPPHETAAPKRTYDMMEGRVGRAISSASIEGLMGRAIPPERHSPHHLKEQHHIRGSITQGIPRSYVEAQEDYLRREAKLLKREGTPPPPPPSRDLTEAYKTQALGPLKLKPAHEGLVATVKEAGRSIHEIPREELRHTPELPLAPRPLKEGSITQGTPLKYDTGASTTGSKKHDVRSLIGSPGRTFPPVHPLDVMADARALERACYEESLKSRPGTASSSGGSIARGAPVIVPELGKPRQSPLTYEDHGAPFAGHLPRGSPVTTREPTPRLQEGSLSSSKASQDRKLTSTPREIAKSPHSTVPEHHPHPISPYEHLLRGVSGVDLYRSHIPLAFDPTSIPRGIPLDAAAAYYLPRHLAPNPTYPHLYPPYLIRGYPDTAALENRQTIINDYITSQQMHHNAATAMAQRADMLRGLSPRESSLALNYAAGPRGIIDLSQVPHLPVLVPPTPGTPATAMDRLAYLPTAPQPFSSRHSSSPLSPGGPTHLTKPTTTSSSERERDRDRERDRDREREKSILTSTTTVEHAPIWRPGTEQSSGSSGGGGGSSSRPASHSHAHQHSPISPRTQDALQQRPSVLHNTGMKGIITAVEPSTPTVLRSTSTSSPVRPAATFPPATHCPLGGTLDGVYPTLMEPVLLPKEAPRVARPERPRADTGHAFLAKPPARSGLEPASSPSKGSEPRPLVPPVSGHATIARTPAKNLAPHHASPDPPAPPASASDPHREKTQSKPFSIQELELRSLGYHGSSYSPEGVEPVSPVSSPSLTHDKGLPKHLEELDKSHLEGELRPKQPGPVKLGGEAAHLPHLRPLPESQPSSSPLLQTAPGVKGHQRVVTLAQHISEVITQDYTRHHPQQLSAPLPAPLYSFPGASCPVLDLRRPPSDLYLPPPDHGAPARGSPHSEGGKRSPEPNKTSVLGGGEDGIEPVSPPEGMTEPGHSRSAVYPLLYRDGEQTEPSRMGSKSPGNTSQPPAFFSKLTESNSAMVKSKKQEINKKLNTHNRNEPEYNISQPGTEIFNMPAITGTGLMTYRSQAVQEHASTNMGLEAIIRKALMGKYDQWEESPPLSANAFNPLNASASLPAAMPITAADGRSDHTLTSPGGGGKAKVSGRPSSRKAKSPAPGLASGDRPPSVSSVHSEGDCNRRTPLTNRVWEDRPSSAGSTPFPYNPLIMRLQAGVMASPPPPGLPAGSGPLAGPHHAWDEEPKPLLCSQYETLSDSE

[4] = biological target: Histone deacetylase 2 (Homo sapiens, UniProt Q92769)
Chain of Histone deacetylase 2 (Q92769 whole entry): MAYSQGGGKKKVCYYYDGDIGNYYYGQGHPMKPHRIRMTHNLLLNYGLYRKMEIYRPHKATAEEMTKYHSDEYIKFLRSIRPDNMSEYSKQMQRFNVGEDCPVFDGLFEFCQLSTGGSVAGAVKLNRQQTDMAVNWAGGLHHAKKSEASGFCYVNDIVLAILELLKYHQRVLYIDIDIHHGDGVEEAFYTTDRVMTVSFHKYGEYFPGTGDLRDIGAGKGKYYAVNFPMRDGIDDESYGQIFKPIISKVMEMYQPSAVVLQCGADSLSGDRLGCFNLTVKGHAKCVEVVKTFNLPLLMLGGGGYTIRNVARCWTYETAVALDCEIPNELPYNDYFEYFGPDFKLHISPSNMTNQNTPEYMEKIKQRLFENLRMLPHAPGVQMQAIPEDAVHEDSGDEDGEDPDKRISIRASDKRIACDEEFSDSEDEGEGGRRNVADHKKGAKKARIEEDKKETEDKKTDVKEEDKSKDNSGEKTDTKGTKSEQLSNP

[5] = tested on: MV4-11; experiment: Induction of apoptosis in human MV4-11 cells harboring wild type p53/FLT3-ITD mutant assessed as cleavage of pro-caspase 3 at 1000 to 5000 nM after 24 hrs by Western blot analysis; type: functional, cell-based
Procedure, shortened: (§1)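 Cells (1,500,000 per well) grown 12 h, then drug-treated as specified. Lysed in RIPA buffer, sonicated, centrifuged, protein normalized by BCA. Run on 4–12% Bis-Tris gels in MES, transferred, probed overnight at 4 °C with primary antibodies at 1/1000. Actin served as reference for LC3-II quantitation.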

[6] = tested on: MV4-11; experiment: cells; settings: Homo sapiens, MV4-11, 48 h
[7] = Half life in BALB/c mouse at 50 mg/kg, po via gavage after 24 hrs by Lc-MS/MS analysis; type: ADME, organism-based; settings: in vivo
[8] = tested on: MV4-11; experiment: Induction of apoptosis in human MV4-11 cells harboring wild type p53/FLT3-ITD mutant assessed as cleavage of pro-caspase 3 at 100 nM after 24 hrs by Western blot analysis; type: functional, cell-based; procedure, shortened: as §1
[9] = Cmax in BALB/c mouse at 50 mg/kg, po via gavage after 24 hrs by Lc-MS/MS analysis; type: ADME, organism-based; design: dose 50 mg/kg, route oral; settings: in vivo
[10] = AUC (0 to infinity) in BALB/c mouse at 50 mg/kg, po via gavage after 24 hrs by Lc-MS/MS analysis; type: ADME, organism-based; design: dose 50 mg/kg, time infinity, route oral; settings: in vivo
[11] = Mutagenecity in Salmonella typhimurium TA100 at 10 uM in presence of S9 liver homogenate after 2 to 3 days by mini-Ames test; type: toxicity; settings: salmonella enterica subsp. enterica serovar typhimurium, s9, 10 µM
Procedure, shortened: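 Compound was tested at a final 10 μM undiluted plus four serial dilutions, with S9 mix and glucose/biotin/trace-histidine exposure solution, for 100 min at 37 °C. Reversion medium was added and cultures dispensed to 96 wells for 2–3 days at 37 °C. Yellow or partial-yellow wells were scored positive; 2-aminoanthracene was the positive control.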

[12] = Oral bioavailability in BALB/c mouse at 50 mg/kg dosed via gavage after 24 hrs by Lc-MS/MS analysis; type: ADME, organism-based; settings: in vivo
[13] = tested on: RS4-11; experiment: Induction of apoptosis in human RS4:11 cells harboring wild type p53/FLT3 assessed as cleavage of pro-caspase 3 at 100 nM after 24 hrs by Western blot analysis; type: functional, cell-based; procedure, shortened: as §1
[14] = tested on: MV4-11; experiment: Antiproliferative activity against human MV4-11 cells at 50 uM after 48 hrs by CellTiter-Blue dye based spectrophotometric analysis; type: functional, cell-based
[15] = tested on: MV4-11; experiment: Inhibition of autophagy in human MV4-11 cells assessed as LC3-II degradation at 5 uM after 24 hrs by Western blot analysis; type: functional, cell-based; procedure, shortened: as §1
[16] = tested on: RS4-11; experiment: Induction of apoptosis in human RS4:11 cells harboring wild type p53/FLT3 assessed as cleavage of pro-caspase 3 at 5000 nM after 24 hrs by Western blot analysis; type: functional, cell-based; procedure, shortened: as §1
[17] = tested on: MV4-11; experiment: Induction of apoptosis in human MV4-11 cells harboring wild type p53/FLT3-ITD mutant assessed as cleavage of pro-caspase 3 at 5000 nM after 24 hrs by Western blot analysis; type: functional, cell-based; procedure, shortened: as §1
[18] = tested on: MV4-11; experiment: Induction of apoptosis in human MV4-11 cells harboring wild type p53/FLT3-ITD mutant assessed as cleavage of pro-caspase 3 at 50 to 200 nM after 24 hrs by Western blot analysis; type: functional, cell-based; procedure, shortened: as §1
[19] = tested on: MV4-11; experiment: Down regulation of FTL3 in human MV4-11 cells harboring wild type p53/FLT3-ITD mutant at 50 to 200 nM after 24 hrs by Western blot analysis; type: functional, cell-based; procedure, shortened: as §1
[20] = tested on: MV4-11; experiment: Down regulation of STAT5 in human MV4-11 cells harboring wild type p53/FLT3-ITD mutant at 50 to 200 nM after 24 hrs by Western blot analysis; type: functional, cell-based; procedure, shortened: as §1

Row | SMILES | pIC50 [1] | pIC50 [2] | pIC50 [3] | pIC50 [4] | further results
1 | CCCNNC(=O)c1ccc(CN(Cc2ccccc2)C(=O)OC(C)(C)C)cc1 | < 4.30 | 6.66 | 7.11 | 6.24 | 
2 | Nc1ccccc1NC(=O)c1ccc(CNC(=O)OCc2cccnc2)cc1 |  |  |  |  | Activity [5]: Active
3 | CCCNNC(=O)c1ccc(CNCc2ccccc2)cc1 | < 4.30 | 7.06 | 7.01 | 6.36 | pEC50 [6]: 6.76
4 | Cc1[nH]c2ccccc2c1CCNCc1ccc(/C=C/C(=O)NO)cc1 [PANOBINOSTAT] |  |  |  |  | half-life [7]: 2.9 h; Activity [8]: Active; Cmax [9]: 116 ng/mL; AUC(0-inf) [10]: 126 ng·h/mL; Activity [11]: Toxic; bioavailability [12]: 4.62%; Activity [13]: Active
5 | CCCNNC(=O)c1ccc(OCc2ccccc2)cc1 | < 4.30 | 7.25 | 7.61 | 6.76 | 
6 | CCCNNC(=O)c1cccc(CNCCc2c(C)[nH]c3ccccc23)c1 | < 4.30 | 5.78 | 6.17 | 5.31 | 
7 | CCCNNC(=O)/C=C/c1ccc(CN(CCc2c(C)[nH]c3ccccc23)C(=O)OC(C)(C)C)cc1 | < 4.30 | 6.74 | 7.78 | 5.89 | 
8 | CCCNNC(=O)c1cccc(CN(CCc2c(C)[nH]c3ccccc23)C(=O)OC(C)(C)C)c1 | < 4.30 | 5.60 | < 5.30 | < 5.30 | 
9 | COC(=O)CCNNC(=O)/C=C/c1ccc(CNCCc2c(C)[nH]c3ccccc23)cc1 | < 4.30 | 5.96 | 6.51 | 5.38 | 
10 | Nc1ccc2cc3ccccc3cc2c1 [2-AMINOANTHRACENE] |  |  |  |  | Activity [11]: Toxic
11 | Cc1[nH]c2ccccc2c1CCNCc1ccc(/C=C/C(=O)NNCCC#N)cc1 | < 4.30 | 7.24 | 7.46 | 6.76 | 
12 | Cc1[nH]c2ccccc2c1CCNCc1ccc(/C=C/C(=O)NNCCN)cc1 | < 4.30 | 5.01 | 5.28 | < 5.00 | 
13 | Cc1[nH]c2ccccc2c1CCNCc1ccc(/C=C/C(=O)NN2CCCCC2)cc1 | < 4.30 | < 5.00 | < 5.00 | < 5.00 | Activity [14]: inactive
14 | CCN(CC)CCCC(C)Nc1ccnc2cc(Cl)ccc12 (stereo not drawn) |  |  |  |  | inhibition [15]: Active
15 | CCCCCCN(CCC)NC(=O)/C=C/c1ccc(CNCCc2c(C)[nH]c3ccccc23)cc1 | < 4.30 | 5.54 | 6.84 | 5.01 | 
16 | CCCCN(CCC)NC(=O)/C=C/c1ccc(CNCCc2c(C)[nH]c3ccccc23)cc1 | < 4.30 | 6.68 | 6.64 | 5.49 | 
17 | CCCNNC(=O)c1ccc(NCc2ccccc2)cc1 | < 4.30 | 7.80 | 8.21 | 7.17 | 
18 | CCCNNC(=O)c1ccc(NC(=O)c2ccccc2)cc1 | < 4.30 | 7.03 | 7.31 | 6.32 | 
19 | CCCCCN(CCC)NC(=O)/C=C/c1ccc(CNCCc2c(C)[nH]c3ccccc23)cc1 | < 4.30 | 6.42 | 6.49 | 5.14 | 
20 | Cc1[nH]c2ccccc2c1CCNCc1ccc(/C=C/C(=O)NN(CCCO)CCCO)cc1 | < 4.30 | < 5.00 | < 5.00 | < 5.00 | Activity [14]: inactive
21 | CCCN(CCC)NC(=O)/C=C/c1ccc(CNCCc2c(C)[nH]c3ccccc23)cc1 | < 4.30 | 6.38 | 7.60 | 5.86 | 
22 | CCCNNC(=O)c1ccc(CN(CCc2c(C)[nH]c3ccccc23)C(=O)OC(C)(C)C)cc1 | < 4.30 | 7.54 | 7.90 | 6.56 | 
23 | CCCN(CC)NC(=O)/C=C/c1ccc(CNCCc2c(C)[nH]c3ccccc23)cc1 | < 4.30 | 5.53 | 6.26 | 5.09 | 
24 | Cc1[nH]c2ccccc2c1CCNCc1ccc(/C=C/C(=O)NN2CCCC2)cc1 | < 4.30 | 5.07 | 5.51 | < 5.00 | Activity [14]: inactive
25 | Cc1[nH]c2ccccc2c1CCNCc1ccc(/C=C/C(=O)NN(C)C)cc1 | < 4.30 | 4.96 | 6.00 | 4.89 | Activity [14]: inactive
26 | O=C(CCCCCCC(=O)Nc1ccccc1)NO |  |  |  |  | Activity [16]: Active; Activity [17]: Active
27 | CCCNNC(=O)c1ccc(CNC(=O)/C=C/c2ccccc2)cc1 |  |  |  |  | Activity [18]: Active; Activity [19]: Active; Activity [20]: Active
28 | CCCNNC(=O)c1ccc(CNCCc2c(C)[nH]c3ccccc23)cc1 | < 4.30 | 7.53 | 7.70 | 6.97 | 
